Values belong to the molecule of their own block, whether it stands above or below them. Activity calls are given as the source filed them. The rule behind the calls is not given here.
What was measured:
[1] = Toxicity in C57BL/6 mouse xenografted with C57BL/6 mouse GL261 cells assessed as body weight at 100 mg/kg, po administered via gavage once daily for 10 days starting from 7 days post tumor cell inoculation; format: organism-based; conditions: in vivo, 240 h, dose 100 mg/kg/day, time 10 day
Procedure, shortened: (§1)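 Orthotopic model: 5x10^4 GL261 cells in 2 µL serum-free DMEM injected into the right hemisphere of 60-day-old male and female C57BL/6 mice (17-25 g) under ketamine/xylazine. Treatment began 7 days later, n=9 per group. Compound was given in 0.9% saline with 10% DMSO and 0.3% Tween-80, as 100 µL ip or 200 µL by gavage. Body weight change (final minus initial) and mortality were monitored.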

C6 [2] = assay: Antiproliferative activity against rat C6 cells assessed as cell growth inhibition preincubated with NAC for 1 hr prior to compound challenge and measured after 72 hrs by SRB assay; format: functional, cell-based
Procedure, shortened: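 C6 cells were pretreated with 2 mM N-acetylcysteine for 1 h, then exposed to compound for 72 h. Viability was measured by SRB assay relative to DMSO-treated controls. Auranofin served as the reference thiol-reactive control.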

[3] = Selectivity index, ratio of CC50 for Wistar rat astrocytes to EC50 for human U-251 MG cells
Procedure, shortened: (§2)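 Selectivity index is astrocyte CC50 divided by the glioma-line EC50, both from 72 h SRB assays. No index is given when astrocyte cytotoxicity could not be calculated at the highest concentration tested.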

Rattus norvegicus [4] = species on record: Rattus norvegicus; assay: Inhibition of TrxR in rat liver assessed as reduction in TNB formation using DTNB and NADPH as substrate at 100 uM preincubated with enzyme for 15 mins followed by NADPH addition by absorbance based analysis; format: tissue-based
Procedure, shortened: (§3)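 TrxR activity was measured at 37 °C in 100 mM potassium phosphate pH 7.0 with 2 mg/mL DTNB and 0.01 mg/mL enzyme. Enzyme was preincubated for 15 min with compound or DMSO, then the reaction was started with 0.2 mg/mL NADPH. TNB formation was followed at 412 nm (ε 13.6 mM-1 cm-1). Assays were run in duplicate, with enzyme-free blanks subtracted.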

[5] = Hepatotoxicity in C57BL/6 mouse xenografted with C57BL/6 mouse GL261 cells assessed as serum ALP level at 100 mg/kg, po or ip administered once daily for 10 days starting from 7 days post tumor cell inoculation and measured on day 17 (reference value: 19.1 +/- 8.9 U/L); format: toxicity, organism-based; conditions: in vivo, 240 h, dose 100 mg/kg/day, time 10 day
[6] = Hematological toxicity in C57BL/6 mouse xenografted with C57BL/6 mouse GL261 cells assessed as hematocrit level in blood at 100 mg/kg, po or ip administered once daily for 10 days starting from 7 days post tumor cell inoculation and measured on day 17 (reference value: 44.5 +/- 1.8%); format: organism-based; conditions: in vivo, 240 h, dose 100 mg/kg/day, time 10 day
[7] = Selectivity index, ratio of CC50 for Wistar rat astrocytes to EC50 for rat C6 cells; procedure, shortened: as §2
U-251 = assay: Antiproliferative activity against human U251MG cells assessed as cell growth inhibition measured after 72 hrs by SRB assay; format: functional, cell-based; conditions: U-251, 72 h
[8] = Hepatotoxicity in C57BL/6 mouse xenografted with C57BL/6 mouse GL261 cells assessed as serum ALT level at 100 mg/kg, po or ip administered once daily for 10 days starting from 7 days post tumor cell inoculation and measured on day 17 (reference value: 7.6 +/- 4.2 U/L); format: toxicity, organism-based; conditions: in vivo, 240 h, dose 100 mg/kg/day, time 10 day
C6 [9] = assay: Antiproliferative activity against rat C6 cells assessed as cell growth inhibition measured after 72 hrs in presence of 0.0001 to 0.001% Triton X-100 by SRB assay; format: functional, cell-based
Procedure, shortened: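 Rat C6 glioma cells were incubated for 72 h in medium with no detergent or with 0.0001% or 0.001% Triton X-100, as a check for aggregation-based cytotoxicity. Viability was read by SRB assay and an EC50 was derived from concentration-response curves. Mean ± SD of three independent assays.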

[10] = Toxicity in C57BL/6 mouse xenografted with C57BL/6 mouse GL261 cells at 100 mg/kg, po administered via gavage once daily for 10 days starting from 7 days post tumor cell inoculation; format: organism-based; conditions: in vivo, 240 h, dose 100 mg/kg/day, time 10 day; procedure, shortened: as §1
[11] = Antitumor activity against C57BL/6 mouse GL261 cells xenografted in C57BL/6 mouse assessed as reduction in tumor volume at 100 mg/kg, ip administered once daily for 10 days starting from 7 days post tumor cell inoculation and measured on day 17; format: functional; conditions: C57BL/6, GL261, ip, 240 h, time 10 day
Procedure, shortened: (§4)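 GL261 cells (5x10^4 in 2 µL DMEM) were injected into the right hemisphere of 60-day-old male and female C57BL/6 mice (17-25 g) under ketamine/xylazine. From day 7, mice received compound once daily for 10 days (n=9 per group), by gavage (200 µL) or ip (100 µL). Vehicle was 0.9% saline with 10% DMSO and 0.3% Tween-80. Tumor volume was taken as the summed segmented areas of three H&E coronal sections.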

[12] = Hematological toxicity in C57BL/6 mouse xenografted with C57BL/6 mouse GL261 cells assessed as blood glucose level at 100 mg/kg, po or ip administered once daily for 10 days starting from 7 days post tumor cell inoculation and measured on day 17 (reference value: 108 +/- 13 mg/dl); format: organism-based; conditions: in vivo, 240 h, dose 100 mg/kg/day, time 10 day
[13] = Toxicity in C57BL/6 mouse xenografted with C57BL/6 mouse GL261 cells assessed as mortality at 100 mg/kg, ip administered once daily for 10 days starting from 7 days post tumor cell inoculation; format: organism-based; conditions: in vivo, 240 h, dose 100 mg/kg/day, time 10 day; procedure, shortened: as §1
[14] = Hematological toxicity in C57BL/6 mouse xenografted with C57BL/6 mouse GL261 cells assessed as WBC level in blood at 100 mg/kg, po or ip administered once daily for 10 days starting from 7 days post tumor cell inoculation and measured on day 17 (reference value: 8.6 +/- 1.6x10^3/uL); format: organism-based; conditions: in vivo, 240 h, dose 100 mg/kg/day, time 10 day
[15] = Toxicity in C57BL/6 mouse xenografted with C57BL/6 mouse GL261 cells assessed as body weight at 100 mg/kg, ip administered once daily for 10 days starting from 7 days post tumor cell inoculation; format: organism-based; conditions: in vivo, 240 h, dose 100 mg/kg/day, time 10 day; procedure, shortened: as §1
[16] = Cytotoxicity against Wistar rat astrocytes assessed as cell growth inhibition measured after 72 hrs by SRB assay; format: cell-based, Astrocyte
Procedure, shortened: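 Primary astrocytes taken from the cortex of 2-day-old Wistar rats by mechanical dissociation, grown on poly-L-lysine in high-glucose DMEM and treated at 90% confluence (12-15 days). Exposed to 0.1-100 µM for 72 h, then SRB assay with absorbance read at 510 nm against DMSO controls. Mean ± SD of three independent assays.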

[17] = Toxicity in C57BL/6 mouse xenografted with C57BL/6 mouse GL261 cells assessed as mortality at 100 mg/kg, po administered via gavage once daily for 10 days starting from 7 days post tumor cell inoculation; format: organism-based; conditions: in vivo, 240 h, dose 100 mg/kg/day, time 10 day; procedure, shortened: as §1
U-87 MG = assay: Antiproliferative activity against human U87MG cells assessed as cell growth inhibition measured after 72 hrs by SRB assay; format: functional, cell-based, U-87MG ATCC
Procedure, shortened: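 U87MG human glioma cells grown in DMEM with 10% FBS at 37 °C, used up to 30 passages and treated at 40-50% confluence. Exposed to 0.1-100 µM for 72 h, with DMSO at most 0.1% final. TCA-fixed, stained with SRB, dye solubilized in Tris pH 10.5, read at 510 nm, expressed as % of DMSO controls. Mean ± SD of three independent assays.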

GL261 [18] = assay: Antitumor activity against C57BL/6 mouse GL261 cells xenografted in C57BL/6 mouse assessed as reduction in tumor volume at 10 to 100 mg/kg, po administered via gavage once daily for 10 days starting from 7 days post tumor cell inoculation and measured on day 17; format: functional, organism-based; conditions: dose 10-100 mg/kg/day, time 10.0 day; procedure, shortened: as §4
Rattus norvegicus [19] = species on record: Rattus norvegicus; assay: (§5) Inhibition of TrxR in rat liver assessed as reduction in TNB formation using DTNB and NADPH as substrate preincubated with enzyme for 15 mins followed by NADPH addition by absorbance based analysis; format: tissue-based; procedure, shortened: as §3
[20] = as §5; format: tissue-based; procedure, shortened: as §3
[21] = Selectivity index, ratio of CC50 for Wistar rat astrocytes to EC50 for human U87MG cells; procedure, shortened: as §2
[22] = Nephrotoxicity in C57BL/6 mouse xenografted with C57BL/6 mouse GL261 cells assessed as serum creatinine level at 100 mg/kg, po or ip administered once daily for 10 days starting from 7 days post tumor cell inoculation and measured on day 17 (reference value: 0.4 +/- 0.3 mg/dl); format: toxicity, organism-based; conditions: in vivo, 240 h, dose 100 mg/kg/day, time 10 day
C6 [23] = assay: Antiproliferative activity against rat C6 cells assessed as cell growth inhibition measured after 72 hrs by SRB assay; format: functional, cell-based; conditions: C6, 72 h
[24] = Toxicity in C57BL/6 mouse xenografted with C57BL/6 mouse GL261 cells at 100 mg/kg, ip administered once daily for 10 days starting from 7 days post tumor cell inoculation; format: organism-based; conditions: in vivo, 240 h, dose 100 mg/kg/day, time 10 day; procedure, shortened: as §1
GL261 [25] = assay: Antitumor activity against C57BL/6 mouse GL261 cells xenografted in C57BL/6 mouse assessed as reduction in tumor volume at 20 mg/kg, po administered via gavage once daily for 10 days starting from 7 days post tumor cell inoculation and measured on day 17; format: functional, organism-based; conditions: dose 20.0 mg/kg/day, time 10.0 day
GL261 [26] = assay: Antitumor activity against C57BL/6 mouse GL261 cells xenografted in C57BL/6 mouse assessed as reduction in tumor volume at 20 mg/kg, ip administered once daily for 10 days starting from 7 days post tumor cell inoculation and measured on day 17; format: functional, organism-based; conditions: dose 20.0 mg/kg/day, time 10.0 day
Astrocyte = assay: Cytotoxicity against Wistar rat astrocytes assessed as cell growth inhibition at 100 uM measured after 72 hrs by SRB assay; format: cell-based

Compound: Cc1cccc(C(=O)/C=C/c2ccc([N+](=O)[O-])o2)c1
Activity [1]: Non-Toxic
Activity (C6 [2]): inactive
Ratio CC50/EC50 [3]: 22.7
inhibition (Rattus norvegicus [4]): 95.2%
Activity [5]: 20.3 U/L
Activity [6]: 46%
Ratio CC50/EC50 [7]: 24.8
EC50 (U-251): 2.3 µM
Activity [8]: 6.2 U/L
Activity (C6 [9]): Active
Activity [10]: Non-Toxic
inhibition in vivo at 100 mg/kg/day [11]: 43.8%
Activity [12]: 108 mg/dL
Activity [13]: Non-Toxic
Activity [14]: 8.4 10^3 /uL
Activity [15]: Non-Toxic
CC50 at 72 h [16]: 52.2 µM
Activity [17]: Non-Toxic
EC50 (U-87 MG): 3.3 µM
Activity (GL261 [18]): inactive
inhibition (Rattus norvegicus [19]): Dose-dependent effect
IC50 [20]: 25 µM
Ratio CC50/EC50 [21]: 15.8
Activity [22]: 0.4 mg/dL
EC50 (C6 [23]): 2.1 µM
Activity [24]: Non-Toxic

EC50 (U-251): > 200 µM
EC50 (U-87 MG): > 200 µM
Compound: Cn1nnc2c(C(N)=O)ncn2c1=O [TEMOZOLOMIDE]
Activity (GL261 [25]): inactive
EC50 (C6 [23]): 60.5 µM
Activity (GL261 [26]): Active
Activity (Astrocyte): Non-Toxic

Compound: CCCCc1ccc(C(=O)/C=C/c2ccc([N+](=O)[O-])o2)cc1
Activity [1]: Non-Toxic
Activity (C6 [2]): inactive
Ratio CC50/EC50 [3]: 10.6
inhibition (Rattus norvegicus [4]): 80.7%
Activity [5]: 22.2 U/L
Activity [6]: 45.5%
Ratio CC50/EC50 [7]: 24.2
EC50 (U-251): 3.9 µM
Activity [8]: 19.8 U/L
Activity (C6 [9]): Active
Activity [10]: Non-Toxic
Activity [12]: 94 mg/dL
Activity [13]: Non-Toxic
Activity [14]: 9.5 10^3 /uL
Activity [15]: Non-Toxic
CC50 at 72 h [16]: 41.2 µM
Activity [17]: Non-Toxic
EC50 (U-87 MG): 5.8 µM
Activity (GL261 [18]): inactive
inhibition (Rattus norvegicus [19]): Dose-dependent effect
IC50 [20]: 25 µM
Ratio CC50/EC50 [21]: 7.1
Activity [22]: 0.3 mg/dL
EC50 (C6 [23]): 1.7 µM
Activity [24]: Non-Toxic

Compound: O=C(/C=C/c1ccc([N+](=O)[O-])o1)c1cccc(Br)c1
Activity [1]: Non-Toxic
Activity (C6 [2]): inactive
Ratio CC50/EC50 [3]: 6.1
inhibition (Rattus norvegicus [4]): 78.7%
Activity [5]: 20.6 U/L
Activity [6]: 45.3%
Ratio CC50/EC50 [7]: 25.4
EC50 (U-251): 5.8 µM
Activity [8]: 9.9 U/L
Activity (C6 [9]): Active
Activity [10]: Non-Toxic
inhibition in vivo at 100 mg/kg/day [11]: 41.3%
Activity [12]: 109 mg/dL
Activity [13]: Non-Toxic
Activity [14]: 9.2 10^3 /uL
Activity [15]: Non-Toxic
CC50 at 72 h [16]: 35.6 µM
Activity [17]: Non-Toxic
EC50 (U-87 MG): 6.8 µM
Activity (GL261 [18]): inactive
Ratio CC50/EC50 [21]: 5.2
Activity [22]: 0.5 mg/dL
EC50 (C6 [23]): 1.4 µM
Activity [24]: Non-Toxic

— ChEMBL document CHEMBL4765251, “Efficient identification of novel anti-glioma lead compounds by machine learning models” (Eur J Med Chem, 2020)
